Dynein cargo inh = inhibitors of GR-EGFP nuclear translocation, primary screen, dynein cargo transport inhibitor project, imaging, high-content, 3617.4 mouse cells; AID 1381, 2008; test concentration mostly 20 µM; stimulated with dexamethasone, 1 µM; stronger effect = lower value; z-score, hits read low; 220,000 tested, 0.47% active;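 active means plate z-score of nuclear minus cytoplasmic receptor signal below a set negative limit, without overly bright fluorescence or cell loss, cut at about -3.5 in these data, passing the limit was not always enough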;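 further: z-score of nuclear minus cytoplasmic ring GR-EGFP intensity difference per well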
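Medium: Induction medium lacking tetracycline, stripped serum | Probe or stimulus: 1.0 µM final dexamethasone stimulus | Schedule: 48 h induction, then 1 h compound, then 30 min agonist, 37 °C | Signal: Automated 10x imaging of fixed Hoechst-stained cells | Evaluation: Per-cell GR-EGFP intensity, nucleus versus surrounding cytoplasmic ring, well-averaged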
Rad51 HR inh = human RAD51 strand exchange inhibitors, primary screen, biochemical, fluorescence; hRad51 DNA strand exchange, fluorescence dequenching; inhibition, % at 10 µM; 200,000 tested, 0.085% active; AID 1385, 2008;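 active means inhibition above 40% at the single screening dose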;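 further: 0% = DMSO control wells and 100% = blanks with heterologous ssDNA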
Target sequence (Q06609 whole entry, looked up): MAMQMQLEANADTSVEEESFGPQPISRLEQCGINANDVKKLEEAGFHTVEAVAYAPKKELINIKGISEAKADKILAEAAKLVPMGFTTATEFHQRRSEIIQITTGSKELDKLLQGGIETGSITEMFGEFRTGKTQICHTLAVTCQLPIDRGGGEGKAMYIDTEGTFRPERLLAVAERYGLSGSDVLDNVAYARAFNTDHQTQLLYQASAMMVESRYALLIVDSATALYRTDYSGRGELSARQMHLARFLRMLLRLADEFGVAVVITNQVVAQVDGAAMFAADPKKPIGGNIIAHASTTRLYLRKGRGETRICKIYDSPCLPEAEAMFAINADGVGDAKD
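Test system: preformed human Rad51 ssDNA filaments; also added: Donor/quencher-labelled 47-bp dsDNA substrate; doses: 10 µM final, single point; times: 37 °C 15-min filament assembly, 30-min compound preincubation, 15-min exchange; detection: FRET fluorescence dequenching, excitation 485 nm, emission 520 nm; read-out basis: Fluorescence-based percent inhibition, control- and blank-normalised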
MT stabilize HCS = microtubule stabilizers in HeLa cells, primary screen, imaging, high-content imaging. HeLa tubulin immunostaining HCS, 24 h; share of cells brighter than vehicle mean+2SD. % tubulin-high responders, % at 10 µM. 200,000 tested, 0.83% active. AID 2205, 2009;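 active means plate Z-score above 3 for both tubulin-high and condensed-nucleus cell shares, with cell loss under 80%, at 10 µM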;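 further: anti alpha tubulin signal scored within the nucleus-defined area of each cell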
TbHK1 inh = Trypanosoma brucei hexokinase 1 inhibitors, primary screen, biochemical, G6PDH-coupled NADH absorbance, MLSCN library | AID 1430, 2008 | recombinant TbHK1, G6PDH-coupled NADH A340 | hexokinase 1 [Trypanosoma brucei] | inhibition, % at 10 µM | 220,000 tested, 0.11% active;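 active means inhibition of 50% or more in the single-dose primary screen; inactive means inhibition below 50%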
b-catenin transl = modulators of beta-catenin nuclear translocation, primary screen, imaging, HeLa cells, immunofluorescence, high-content. nuclear translocation activity, % at 5 µM. 190,000 tested, 0.3% active;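 active means nuclear translocation activity above 50% at 5 µM, with a well cell count of 50 or more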;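 further: per-cell ratio of nuclear to cytoplasmic median beta-catenin stain intensity; plate controls were DMSO negative control for no effect and GSK-3 inhibitor IX positive control for full effect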
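Signal – beta-catenin immunofluorescence imaging with DAPI · Test system – human HeLa cell line · Dosing – 5 µM primary single dose, 0.1% DMSO, 0.02–20 µM confirmation series · Measure – % activation, nuclear-to-cytoplasmic median beta-catenin signal ratio per cell · Incubation – 24 h compound exposure at 37°C, 5% CO2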
Active calls of the source: *; x = no result shown. An excerpt weighted towards active compounds, which were near 1.5% of everything screened.

SMILES	Dynein cargo inh	Rad51 HR inh	MT stabilize HCS	TbHK1 inh	b-catenin transl
COc1ccc(CC(=O)NCc2cccs2)cc1	1.7	2	43*	3	54*
c1ccc(C2c3c(ccc4ccccc34)Oc3ncn4nc(-c5ccco5)nc4c32)cc1 (stereo unspecified)	0.43	1	12*	-10	-1
Cc1ccc(C2CC(=O)C=C(O)C2)cc1 (stereo unspecified)	0.088	-4	2	-1	x
Cc1cc(Nc2nc3ccccc3nc2Cl)n(-c2ccccc2C)n1	-1.2	2	13*	-2	1
O=C(N/N=C/c1ccc(Cl)cc1)c1cc2c(s1)-c1ccccc1CC2	-0.35	-10	35*	-10	-3
C=CCn1c(SCc2c(C)noc2C)nc2ccccc2c1=O	-0.12	7	27*	-6	x
Cc1ccc2c(c1)/C(=N/OS(=O)(=O)c1ccccc1)CCS2	-0.18	-2	3	1	x
Cc1ccc(CN2CCc3[nH]c(=O)[nH]c(=O)c3C2)cc1	0.94	0	3	1	1
O=C(O)CC(C(=O)O)N1C(=O)/C(=C/C=C/c2ccco2)SC1=S (stereo unspecified)	0.16	x	x	-10	0
O=C(N/N=C/c1ccc(O)cc1)Nc1cccc2nsnc12	-0.55	13	11*	3	4
COc1ccccc1N1CCN(C(=O)c2ccoc2C)CC1	-0.41	0	5	-2	-2
CC(=O)c1sc(=S)n(-c2ccccc2)c1C	0.43	-6	x	-26	7
CCOC(=O)c1ccc(N2CCOCC2)c(NC(=O)c2c(-c3ccccc3)noc2C)c1	-0.075	-12	x	-13	125*
CC1=Nc2cc(C(=O)NCCCOC(C)C)ccc2Sc2ccccc21	0.47	-8	24*	-4	15
O=C1S/C(=C\c2ccc(O)c([N+](=O)[O-])c2)C(=O)N1c1ccccc1Cl	-0.62	x	7	-7	0
O=C(CSc1ncn(-c2ccccc2)n1)c1cccs1	-0.22	68*	2	-2	-6
O=C(N/N=C/c1ccc([N+](=O)[O-])o1)c1cc(-c2ccncc2)nc2ccccc12	-5*	-8	20	-19	0
Cc1cccc(C)c1NC(=O)CN1CCNCC1	-0.28	-1	2	0	x
CN1CCc2c(sc3c2C(=O)NC(c2cccc(OC(=O)c4cccs4)c2)N3)C1 (stereo unspecified)	0.6	x	5	-12	-1
O=C(Cn1nnc(-c2cccs2)n1)NCc1ccccc1	-1.5	10	2	-4	-2
S=C(Sc1ccc(Cl)cc1)Sc1ccc(Cl)cc1	-5.1*	-18	x	-6	1
COC(=O)c1cc(=O)n(Cc2cccs2)c(=NCc2cccs2)s1	-0.91	3	5	22	1
Clc1cccc(Cl)c1Cn1cnc2c(NCc3ccco3)ncnc21	0.41	2	3	-5	8
CC(=O)c1c(C)[nH]c(C(=O)Nc2ccc(Cl)c(S(=O)(=O)N3CCOCC3)c2)c1C	0.19	-6	5	-2	-3
CNC(=S)N1CCN=C1Nc1nc(C)cc(C)n1	-1.4	4	2	4	-1
SMILES	Dynein cargo inh	Rad51 HR inh	MT stabilize HCS	TbHK1 inh	b-catenin transl
CC(=O)O/C(=C\c1cn(C(C)=O)c2ccccc12)C(=O)O	1.7	0	x	-18	-1
Cc1cccc(C(=O)Nc2sc3c(c2C#N)CCCCC3)c1	0.62	-4	3	-3	-1
COC(=O)[C@H](CC(C)C)NC(=O)Nc1ccc(S(N)(=O)=O)cc1	0.79	-20	x	1	0
CCOc1ccc(C2=Nn3c(nnc3-c3ccc(OC)cc3)SC2)cc1	-0.46	3	40*	-2	106*
COc1cccc(CN2CCN(S(=O)(=O)c3ccc(Br)cc3)CC2)c1	-0.43	4	3	2	1
COCC1CCN(Cc2cn[nH]c2-c2cc3ccccc3o2)C1 (stereo unspecified)	1	5	2	-1	1
COc1ccc(C2=NOC(C(=O)NCc3ccco3)C2)cc1 (stereo unspecified)	0.43	4	38*	4	14
COc1ccc(S(=O)(=O)N(C(=O)c2ccncc2)c2ccc3oc4c(c3c2)CCCC4)cc1	-0.47	-6	22*	-13	-1
CCn1ncc(/C=N\NC(=O)c2csc3ccccc23)c1C	-0.1	-9	48*	-1	129*
O=C(Cc1ccccc1)NCc1ccc(-n2cccc2)cc1	0.33	-3	4	7	52*
O=C1N/C(=C/c2ccc(N3CCCC3)cc2)C(=O)N1c1ccccc1	1.5	-6	6	-12	-3
Cc1ccc(C(=O)NC2CC3CCCC(C2)N3C(=O)NC2CCCCC2)cc1 (stereo unspecified)	0.88	4	4	-3	-2
Cc1ccc(C=Nc2ccccc2C(=O)Nc2ccccc2)cc1	-0.51	13	4	-2	-2
C#CCn1cc(/C=N/NC(=O)c2cc3ccccc3o2)c2ccccc21	1	0	27*	-9	2
COc1ccc(-c2nn3c(-c4cccc(C)c4)nnc3s2)cc1OC	0.39	0	33*	-4	x
CCCC1=Nc2cc(C(=O)NCCCOC(C)C)ccc2Sc2ccccc21	1.3	2	22*	-12	72*
Clc1ccc2nc3c4ccccc4cnn3c2c1	-0.83	7	17*	2	0
CN(C)N1C(N)=C(C#N)C(c2cccc3ccccc23)C2=C1CC(c1ccccc1)CC2=O (stereo unspecified)	-0.82	7	12*	17	12
Cc1cc(C)cc(N2C(=O)CC(Sc3nnnn3-c3ccccc3)C2=O)c1 (stereo unspecified)	-2.2	109*	3	2	-2
Cc1noc(C)c1CSc1nc2[nH]ncc2c(=O)n1-c1ccccc1	-0.031	-1	25*	-1	3
C=CCOC(=O)c1cc(-c2ccc(/C=C3\C(=O)NC(=O)C(C#N)=C3C)o2)ccc1Cl	-4.4*	x	2	-9	x
Cc1ccc(-c2cc(C(F)F)n3ncc(C(=O)Nc4ccc(S(=O)(=O)Nc5ccccc5C)cc4)c3n2)cc1	0.79	0	3	-11	x
Cc1noc(C)c1CSc1nc2ccccc2c(=O)n1-c1ccccc1	-0.41	0	42*	1	29
CCC1(C)Cc2c(sc3c2c2ncnn2c2nnc(SCC(=O)NCc4ccco4)n32)CO1 (stereo unspecified)	0.13	2	13*	5	-2
CCC(C)(C)n1nnnc1C(c1ccccc1F)N1CCC(C(N)=O)CC1 (stereo unspecified)	-0.79	-4	1	6	-6

Screens deposited in PubChem BioAssay by several laboratories.
